Consider six molecules from PubChem BioAssay AID493016 (Southern Research Specialized Biocontainment Screening …, 2011).

Molecules are shown by their SMILES. Activity calls are given as the source filed them.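 The calls were made as follows: active = compounds blocking at least half of virus-caused cell death at some tested dose; inactive = the rest.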 A value given as a limit tells only on which side of the number the result lay.

The test system of the assay is HEp-2 RSV Long CPE inhibition, luminescence. Briefly: inhibitors of RSV-induced HEp-2 cell death – RSV Long, synthesized compounds, set 4, dose response (AID 493016). A digest of the protocol: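 Assay system: HEp-2 human cells infected with respiratory syncytial virus strain Long; reagent: RSV Long, MOI 0.45; timing: six-day compound and virus exposure at 37 °C; detection: luminescence-based measurement of virus-induced cytopathic effect; repeats: triplicate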
`Cc1ccc2c(c1)CCN2C(=O)[C@@H]1CCCN1S(=O)(=O)c1cccc2cccnc12`: the IC50 was > 50 µM (inactive).

`COc1ccccc1CNC(=O)C1CCN(S(=O)(=O)c2cccc3nonc23)CC1`: the IC50 is 3.1 µM. The same measure for `O=C(Nc1ccccc1)[C@@H]1CCCN1S(=O)(=O)c1cccc2cccnc12`: > 50 µM (inactive). Take `Cc1ccc(NC(=O)[C@@H]2CCCN2S(=O)(=O)c2cccc3cccnc23)c(C)n1`: the IC50 was > 50 µM (inactive).

Turning to `CC(C)c1ccccc1NC(=O)[C@@H]1CCCN1S(=O)(=O)c1cccc2cccnc12`, the IC50 was 10.9 µM. The same measure for `O=C([C@@H]1CCCN1S(=O)(=O)c1cccc2cccnc12)N1CCc2ccccc21`: > 50 µM (inactive).

What is called IC50 is the midpoint of a concentration-inhibition curve.
